The values that follow come from ChEMBL document CHEMBL4004830 (J Med Chem, 2017).

Data set [1] relates to MV4-11. Briefly: Cell cycle arrest in human MV4-11 cells assessed as accumulation at G1 phase at 0.04 uM after 24 hrs by propidium iodide staining based flow cytometry (reference value: 61.01%). The class given is functional. For orientation: In flow cytometry, cells or beads pass a laser one at a time.
Data set [2] has as its system MV4-11. Briefly: Cell cycle arrest in human MV4-11 cells assessed as accumulation at G2/M phase at 0.04 uM after 24 hrs by propidium iodide staining based flow cytometry (reference value: 17.94%). The class given is functional.
Data set [3] relates to MV4-11. The data set can be described thus: Cell cycle arrest in human MV4-11 cells assessed as accumulation at S phase at 0.20 uM after 24 hrs by propidium iodide staining based flow cytometry (reference value: 19.07%). The class given is functional.
Data set [4] deals with MV4-11. The data set can be described thus: Cell cycle arrest in human MV4-11 cells assessed as accumulation at G1 phase at 0.40 uM after 24 hrs by propidium iodide staining based flow cytometry (reference value: 61.01%). The class given is functional.
In data set [5] the test system is MV4-11. Briefly: Effect on total Rb protein levels in human MV4-11 cells at GI50 after 12 to 24 hrs by Western blot analysis. The class given is cell-based. An outline of the steps: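 MV4-11 cells were treated for 12 or 24 h, then analysed by Western blot for Rb, including phospho-Ser780. β-Actin served as the loading control. Data are representative of two independent experiments.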

For data set [6], the system named is MV4-11. The data set can be described thus: Cell cycle arrest in human MV4-11 cells assessed as accumulation at sub-G1 phase at 5 times GI50 after 24 hrs by propidium iodide staining based flow cytometry (reference value: 0.91%). The class given is functional. Put shortly: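 MV4-11 cells were treated with increasing concentrations for 24 h. Cells were then harvested, fixed and stained with propidium iodide before flow cytometric cell cycle analysis.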

For data set [7], the target named is CDK6/cyclin D3 (Homo sapiens, UniProt Q00534). Briefly: Inhibition of CDK6/cyclin D3 (unknown origin) in presence of [gamma-33P]-ATP […]. The class given is protein-complex assay. The following applies: read-out: Ki(app).
Sequence of CDK6/cyclin D3 (P30281 whole entry): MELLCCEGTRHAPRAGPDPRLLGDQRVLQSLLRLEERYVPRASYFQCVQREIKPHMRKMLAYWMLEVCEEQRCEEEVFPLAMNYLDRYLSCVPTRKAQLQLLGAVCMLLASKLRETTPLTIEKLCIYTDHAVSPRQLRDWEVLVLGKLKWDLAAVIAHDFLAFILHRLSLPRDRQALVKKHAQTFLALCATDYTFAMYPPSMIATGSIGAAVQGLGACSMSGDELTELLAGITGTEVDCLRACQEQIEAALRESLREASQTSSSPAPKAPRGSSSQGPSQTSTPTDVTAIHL
Sequence of CDK6/cyclin D3 (Q00534 whole entry): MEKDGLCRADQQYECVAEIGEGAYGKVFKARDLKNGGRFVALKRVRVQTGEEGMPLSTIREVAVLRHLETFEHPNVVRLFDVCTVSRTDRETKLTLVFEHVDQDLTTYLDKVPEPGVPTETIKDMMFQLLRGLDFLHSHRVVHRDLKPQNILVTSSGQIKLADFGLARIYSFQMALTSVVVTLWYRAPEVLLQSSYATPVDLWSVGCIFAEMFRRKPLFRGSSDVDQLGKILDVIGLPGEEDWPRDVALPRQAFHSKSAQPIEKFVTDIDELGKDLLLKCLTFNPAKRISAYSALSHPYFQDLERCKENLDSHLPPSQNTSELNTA
Data set [8] concerns the target CDK2/Cyclin A2 (Homo sapiens, UniProt P24941). The data set can be described thus: Inhibition of CDK2/cyclin A (unknown origin) in presence of [gamma-33P]-ATP […]. The class given is protein-complex assay. Conditions: read-out: Ki(app).
Data set [9] is filed under the species Homo sapiens. Briefly: Selectivity ratio of Ki for CDK2/cyclin A (unknown origin) to Ki for CDK6/cyclin D3 (unknown origin). An outline of the steps:
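Apparent Ki for each CDK–cyclin complex (CDK4–cyclin D1, CDK6–cyclin D3, CDK2–cyclin A) calculated from the half-maximal inhibition (IC50) and that kinase's Km(ATP). The selectivity ratio is the CDK2 Ki divided by the CDK4 or CDK6 Ki.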

Data set [10] deals with Cyclin-dependent kinase 4/6 (Homo sapiens) (UniProt P11802+Q00534). The data set can be described thus: Inhibition of CDK4/6 in human MV4-11 cells assessed as reduction in Rb phosphorylation at Ser780 after 12 to 24 hrs by Western blot analysis. The class given is cell-based. Put shortly:
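MV4-11 cells treated 12 or 24 h across a dose series; Rb phospho-Ser780 detected by Western blot with β-actin as loading control; two independent experiments.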
A general note: Immunoblotting shows a protein as a band on a membrane.

The target in data set [11] is Cytochrome P450 3A4 (Homo sapiens, UniProt P08684). Briefly: Inhibition of CYP3A4 in human liver microsomes using midazolam as substrate in presence of NADPH. The class given is ADME. Put shortly:
(§1)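 Human liver microsomes with NADPH and isoform-specific probe substrate (midazolam CYP3A4, dextromethorphan CYP2D6, ethoxyresorufin CYP1A, tolbutamide CYP2C9, mephenytoin CYP2C19); IC50 reported in µM.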
A general note: Liver microsomes are vesicles of endoplasmic reticulum, rich in cytochrome P450 enzymes.

For data set [12], the target named is Cytochrome P450 2D6 (Homo sapiens, UniProt P10635). The data set can be described thus: Inhibition of CYP2D6 in human liver microsomes using dextromethorphan as substrate in presence of NADPH. The class given is ADME. Put shortly: as §1
Sequence of Cytochrome P450 2D6 (P10635 whole entry): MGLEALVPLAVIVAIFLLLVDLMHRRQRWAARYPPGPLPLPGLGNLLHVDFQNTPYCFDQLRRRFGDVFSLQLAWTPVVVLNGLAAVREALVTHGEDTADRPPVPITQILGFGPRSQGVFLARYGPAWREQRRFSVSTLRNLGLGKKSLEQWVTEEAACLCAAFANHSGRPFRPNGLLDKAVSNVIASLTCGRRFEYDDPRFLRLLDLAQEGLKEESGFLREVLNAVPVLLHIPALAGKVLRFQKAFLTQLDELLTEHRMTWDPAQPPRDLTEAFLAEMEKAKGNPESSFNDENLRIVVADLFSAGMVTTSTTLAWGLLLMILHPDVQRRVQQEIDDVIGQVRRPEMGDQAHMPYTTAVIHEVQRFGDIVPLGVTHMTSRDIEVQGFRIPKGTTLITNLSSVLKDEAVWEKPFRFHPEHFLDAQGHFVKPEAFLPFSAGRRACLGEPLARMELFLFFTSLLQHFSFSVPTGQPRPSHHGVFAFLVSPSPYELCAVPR
Data set [13] concerns the target Cytochrome P450 2C19 (Homo sapiens, UniProt P33261). Briefly: Inhibition of CYP2C19 in human liver microsomes using mephenytoin as substrate in presence of NADPH. The class given is ADME. An outline of the steps: as §1
Data set [14] in a line: Octanol/aqueous buffer partition co-efficient, log D of the compound at pH 7.4 by shake-flask method. The class given is physicochemical.
Data set [15] in a line: Apparent permeability co-efficient from apical to basolateral side in human Caco2 cells. The class given is ADME, cell-based. Conditions: Caco-2. Put shortly:
(§2)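 Caco-2 monolayer assay measuring the apparent permeability coefficient (P_app, 10^-6 cm/s) in the A→B and B→A directions. Efflux ratio is the mean P_app B-A divided by the mean P_app A-B.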

Data set [16] can be described thus: Apparent permeability co-efficient from basolateral to apical side in human Caco2 cells. The class given is ADME, cell-based. Conditions: Caco-2. An outline of the steps: as §2
Data set [17] in a line: Cmax in albino Wistar rat at 5 mg/kg, iv up to 24 hrs by LC-MS/MS analysis. The class given is ADME, organism-based. More on the design: dose 5 mg/kg, route intravenous. Conditions: in vivo.
Data set [18] in a line: Half-life in albino Wistar rat at 5 mg/kg, iv up to 24 hrs by LC-MS/MS analysis. The class given is ADME, organism-based. The following applies: in vivo. An outline of the steps: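 Single-dose pharmacokinetics in male albino Wistar rats, 5 mg/kg IV.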
Data set [19] is described as follows: Tmax in albino Wistar rat at 20 mg/kg administered via oral gavage measured up to 24 hrs by LC-MS/MS analysis. The class given is ADME, organism-based. The following applies: in vivo. An outline of the steps:
(§3)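 Single-dose pharmacokinetics in male animals: albino Wistar rats given 5 mg/kg IV or 20 mg/kg PO, and BALB/c mice given 2 mg/kg IV or 10 mg/kg PO.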

Data set [20] can be described thus: Volume of distribution at steady state in BALB/c mouse at 2 mg/kg, iv up to 24 hrs by LC-MS/MS analysis. The class given is ADME, organism-based. Conditions: in vivo, read-out: Vdss. An outline of the steps:
as §3

The nature of data set [21]: AUC (0 to t) in BALB/c mouse at 2 mg/kg, iv up to 24 hrs by LC-MS/MS analysis. The following applies: in vivo. More on the design: dose 2 mg/kg, time < 24 hr, route intravenous. The class given is ADME, organism-based.
The nature of data set [22]: AUC (0 to t) in BALB/c mouse at 10 mg/kg administered via oral gavage measured up to 24 hrs by LC-MS/MS analysis. The class given is ADME, organism-based. Conditions: in vivo. More on the design: dose 10 mg/kg, time < 24 hr, route oral.
Data set [23] can be described thus: Oral bioavailability in BALB/c mouse at 10 mg/kg measured up to 24 hrs by LC-MS/MS analysis. Conditions: in vivo. The class given is ADME, organism-based. Put shortly:
as §3

Data set [24] deals with Mus musculus. The data set can be described thus: Toxicity in nude BALB/c mouse assessed as body weight loss at 20 to 100 mg/kg, po qd measured up to 14 days post dose. The class given is organism-based. The following applies: in vivo, 336 h.
In data set [25] the test system is MV4-11. The data set can be described thus: Antitumor activity against human MV4-11 cells xenografted in nude BALB/c mouse assessed as tumor growth inhibition at 100 mg/kg, po qd administered for 33 consecutive days and left untreated for another 50 days. The class given is functional, organism-based.
The test system of data set [26] is MV4-11. Briefly: Antitumor activity against human MV4-11 cells xenografted in nude BALB/c mouse assessed as median survival time at 100 mg/kg, po qd administered for 33 consecutive days and left untreated for another 50 days (reference value: 33 days). The class given is functional.
Data set [27] has as its system MV4-11. Briefly: Antitumor activity against human MV4-11 cells xenografted in nude BALB/c mouse assessed as tumor growth inhibition at 100 mg/kg, po qd administered for 33 consecutive days measured post last dose. The class given is functional. Conditions: MV4-11, po, read-out: TGI.
The test system of data set [28] is MV4-11. Briefly: Antitumor activity against human MV4-11 cells xenografted in nude BALB/c mouse assessed as tumor growth inhibition at 100 mg/kg, po qd administered for 33 consecutive days measured on day 50. The class given is functional, organism-based.
In data set [29] the test system is Mus musculus. Briefly: Toxicity in nude BALB/c mouse xenografted with human MV4-11 cells assessed as body weight loss at 100 mg/kg, po qd for 33 consecutive days and left untreated for another 50 days. Conditions: in vivo, 1200 h. The class given is organism-based.
For data set [30], the system named is Mus musculus. Briefly: Toxicity in nude BALB/c mouse xenografted with human MV4-11 cells assessed as overt toxicity at 100 mg/kg, po qd for 33 consecutive days and left untreated for another 50 days. The class given is organism-based. Conditions: in vivo, 1200 h.

Calls of active or inactive are those of the source.

Sequence of Cyclin-dependent kinase 4/6 (Homo sapiens) (P11802 whole entry, looked up): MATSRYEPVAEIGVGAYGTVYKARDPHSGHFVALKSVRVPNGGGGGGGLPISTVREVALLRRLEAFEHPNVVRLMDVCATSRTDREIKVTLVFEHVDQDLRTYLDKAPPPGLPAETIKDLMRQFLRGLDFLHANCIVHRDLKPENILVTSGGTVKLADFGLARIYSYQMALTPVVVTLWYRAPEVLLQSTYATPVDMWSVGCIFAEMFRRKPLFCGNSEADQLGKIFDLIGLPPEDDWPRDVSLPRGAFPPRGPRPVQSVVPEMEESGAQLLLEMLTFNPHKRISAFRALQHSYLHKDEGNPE
Sequence of Cyclin-dependent kinase 4/6 (Homo sapiens) (Q00534 whole entry, looked up): as the sequence (Q00534 whole entry) above
Sequence of Cytochrome P450 2C19 (P33261 whole entry): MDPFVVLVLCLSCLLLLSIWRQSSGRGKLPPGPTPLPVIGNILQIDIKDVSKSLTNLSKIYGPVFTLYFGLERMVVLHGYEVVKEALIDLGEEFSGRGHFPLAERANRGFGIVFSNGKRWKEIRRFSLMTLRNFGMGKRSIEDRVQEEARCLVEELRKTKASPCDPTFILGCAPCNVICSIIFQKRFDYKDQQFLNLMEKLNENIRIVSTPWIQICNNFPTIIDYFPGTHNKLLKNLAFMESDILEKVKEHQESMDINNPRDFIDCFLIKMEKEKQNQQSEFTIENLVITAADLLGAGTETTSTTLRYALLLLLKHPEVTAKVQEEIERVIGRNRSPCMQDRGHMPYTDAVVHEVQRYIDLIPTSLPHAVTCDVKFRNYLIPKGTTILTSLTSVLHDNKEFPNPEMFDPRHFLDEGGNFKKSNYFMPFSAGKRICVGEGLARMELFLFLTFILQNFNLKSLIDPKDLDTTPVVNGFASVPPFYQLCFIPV
Sequence of Cytochrome P450 3A4 (P08684 whole entry, canonical isoform): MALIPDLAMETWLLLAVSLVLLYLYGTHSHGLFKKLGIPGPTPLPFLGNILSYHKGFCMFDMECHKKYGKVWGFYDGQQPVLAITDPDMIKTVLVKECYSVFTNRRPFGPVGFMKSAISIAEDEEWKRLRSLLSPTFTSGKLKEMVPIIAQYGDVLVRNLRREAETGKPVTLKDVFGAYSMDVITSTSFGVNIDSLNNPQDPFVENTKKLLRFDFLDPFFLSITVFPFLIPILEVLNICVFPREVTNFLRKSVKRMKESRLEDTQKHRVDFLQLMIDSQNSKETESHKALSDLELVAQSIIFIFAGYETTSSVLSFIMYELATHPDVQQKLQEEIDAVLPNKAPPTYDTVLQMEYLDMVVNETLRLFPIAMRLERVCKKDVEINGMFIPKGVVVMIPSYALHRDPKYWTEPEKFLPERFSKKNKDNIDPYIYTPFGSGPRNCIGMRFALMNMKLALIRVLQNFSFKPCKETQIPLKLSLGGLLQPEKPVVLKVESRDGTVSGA

As to `CC(=O)c1c(C)c2cnc(Nc3ccc(N4CCNCC4)cn3)nc2n(C2CCCC2)c1=O` [PALBOCICLIB], the Activity in data set [1] is recorded as 68.17%; in data set [2] it was 13.4%; in [3] it was 9.33%; in [4] it was 85.35%; in [5], “Toxic”; in [6], 1.81%.

In the case of `Cc1nc(NC2CCCC2)sc1-c1ccnc(Nc2ccc(N3CCOCC3)cn2)n1`, the Ki in data set [7] came to 0.03 µM; in data set [8] it was 4.68 µM. Also, the Ratio Ki in data set [9] was found to be 156. Also, in data set [10], the inhibition result was “Dose-dependent effect”. For the same molecule, the Activity is listed as 4.09% in data set [6], “Non-Toxic” in data set [24], “Non-Toxic” in data set [29] and “Non-Toxic” in data set [30]. Also, the IC50 in [11], in [12] and in data set [13] was more than 25 µM each time. In [14], this molecule displayed a logD of 4.4. For the same molecule, the Papp A→B in data set [15] was 10.1 ×10⁻⁶ cm/s. Besides, the Papp B→A in [16] came out at 3.98 ×10⁻⁶ cm/s. The molecule also yielded a Cmax in data set [17] of 38.8 µM. Moreover, the half-life in data set [18] was 4.2 h. Further, the time of peak concentration (Tmax) in data set [19] turned out to be 3.7 h. The Vd in data set [20] came to 5.6 L/kg. For the same molecule, the AUC(0-t) at 24 h in data set [21] was 1.2 µM·h; in [22], 5.9 µM·h. Also, the bioavailability in data set [23] stood at 100%. For the same molecule, the TGI entry in data set [25] and in data set [28] was “Active” in each case. Further, the MST in data set [26] is 55 days. For the same molecule, the inhibition in vivo at 100 mg/kg in [27] amounted to 76%.

As usually defined, the IC50 is the concentration that gives 50% inhibition. The logD is lipophilicity at a set pH, counting ionised and neutral species. A lower logD goes with lower lipophilicity. As usually defined, the Papp A→B is the apparent permeability from the apical to the basolateral side of a cell layer. Broadly, the Papp B→A is how fast a substance crosses the layer from the basolateral side. The term Cmax denotes the maximum level reached in the sampled fluid or tissue. What is called half-life is the time needed for the level to fall by half in the phase considered. Usually Tmax stands for the time from dosing to the highest level. One may read the AUC(0-t) as the area under the concentration-time curve up to a stated or last time point. As a reminder, the bioavailability is the share of a dose that reaches the circulation, judged against a reference dose that is usually intravenous.
